Measurements as given in ChEMBL document CHEMBL2321866 (J Med Chem, 2013).
pEC50, pKi: −log10 of the molar value. Activity calls are given as the source filed them. The rule behind the calls is not given here.

Columns and labels:
Homo sapiens = species: Homo sapiens; test: Selectivity index, ratio of Ki for CB1 receptor (unknown origin) to Ki for CB2 receptor (unknown origin)
Cannabinoid receptor 2 [1] = target: T1, Cannabinoid receptor 2 (Homo sapiens, UniProt P34972); test: Displacement of [3H]CP-55,940 from CB2 receptor (unknown origin) after 1 hr by scintillation counting analysis; conditions: for pKi: read-out: Ki
T1 sequence (P34972 whole entry): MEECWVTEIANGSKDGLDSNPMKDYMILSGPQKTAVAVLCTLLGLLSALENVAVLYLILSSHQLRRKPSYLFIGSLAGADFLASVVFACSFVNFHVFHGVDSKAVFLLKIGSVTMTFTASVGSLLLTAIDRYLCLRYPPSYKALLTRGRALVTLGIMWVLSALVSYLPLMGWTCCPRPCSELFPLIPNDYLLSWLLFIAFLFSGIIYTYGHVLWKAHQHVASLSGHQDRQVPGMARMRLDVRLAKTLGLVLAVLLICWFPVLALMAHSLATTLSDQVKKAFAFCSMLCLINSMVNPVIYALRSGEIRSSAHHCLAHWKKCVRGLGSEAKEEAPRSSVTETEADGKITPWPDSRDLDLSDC

RAW264.7 [2] = test: Inhibition of RANKL-induced osteoclastogenesis in mouse RAW264.7 cells at 10 uM after 5 days by TRAP assay relative to control; assay type: functional; conditions: RAW264.7, 120 h
Method in brief: (§1)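 RAW 264.7 murine monocytic cells were seeded at 3 × 10^3 per well and cultured 24 h in αMEM with 10% FBS. Medium was then replaced with the same medium containing RANKL (15 ng/mL) plus test compound. […] Mean of three experiments, each in triplicate.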

Cannabinoid receptor 1 = Cannabinoid receptor 1 (Homo sapiens, UniProt P21554)
Cannabinoid receptor 1, sequence (P21554 whole entry): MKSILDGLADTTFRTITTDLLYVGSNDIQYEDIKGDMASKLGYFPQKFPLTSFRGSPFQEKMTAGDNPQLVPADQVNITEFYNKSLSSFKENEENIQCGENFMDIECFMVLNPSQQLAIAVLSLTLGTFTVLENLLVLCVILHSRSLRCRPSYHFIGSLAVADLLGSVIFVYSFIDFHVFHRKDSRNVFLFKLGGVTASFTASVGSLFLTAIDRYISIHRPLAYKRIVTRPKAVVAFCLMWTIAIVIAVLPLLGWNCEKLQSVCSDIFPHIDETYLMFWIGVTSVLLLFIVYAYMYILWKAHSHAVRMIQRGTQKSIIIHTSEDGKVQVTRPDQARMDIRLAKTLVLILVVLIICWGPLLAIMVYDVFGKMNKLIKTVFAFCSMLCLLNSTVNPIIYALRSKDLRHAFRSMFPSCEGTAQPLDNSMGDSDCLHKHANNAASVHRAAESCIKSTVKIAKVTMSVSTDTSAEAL

RAW264.7 [3] = test: Inhibition of RANKL-induced osteoclastogenesis in mouse RAW264.7 cells after 5 days by TRAP assay; assay type: functional, cell-based
Method in brief: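 RAW 264.7 cells, 3×10^3 per well, grown 24 h in αMEM/10% FBS, then switched to medium with RANKL (15 ng/mL) plus compound (0.1–10 µM). After 5 days cells fixed and TRAP-stained; TRAP+ cells with more than three nuclei scored as osteoclasts. Mean of three experiments in triplicate.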

RAW264.7 [4] = test: Cytotoxicity against mouse RAW264.7 cells assessed as cell viability at […] after 3 days by MTT assay; assay type: cell-based; conditions: raw264.7, 72 h
Cannabinoid receptor 2 [5] = target: T1, Cannabinoid receptor 2; test: Inverse agonist activity at human CB2 receptor expressed in CHO cells assessed as increase in forskolin-induced cAMP production after 45 mins in presence of phosphodiesterase inhibitor RO20-1724; assay type: functional, cell-based
RAW264.7 [6] = test: Cytotoxicity against mouse RAW264.7 cells assessed as cell viability at 2.5 uM after 3 days by MTT assay relative to vehicle-treated control; assay type: cell-based; conditions: raw264.7, 72 h
Method in brief: (§2)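 Survival measured by MTT and expressed as percent of vehicle control. Mean ± S.E.M. of experiments run in triplicate.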

RAW264.7 [7] = test: Inhibition of RANKL-induced osteoclastogenesis in mouse RAW264.7 cells at 1 uM after 5 days by TRAP assay relative to control; assay type: functional; method in brief: as §1
RAW264.7 [8] = test: Cytotoxicity against mouse RAW264.7 cells assessed as cell viability at 5 to 10 uM after 3 days by MTT assay; assay type: cell-based; conditions: raw264.7, 72 h; method in brief: as §2
RAW264.7 [9] = test: Cytotoxicity against mouse RAW264.7 cells assessed as cell viability at 5 uM after 3 days by MTT assay; assay type: cell-based; conditions: raw264.7, 72 h; method in brief: as §2
RAW264.7 [10] = test: Inhibition of RANKL-induced osteoclastogenesis in mouse RAW264.7 cells at 0.1 uM after 5 days by TRAP assay relative to control; assay type: functional; conditions: RAW264.7, 120 h; method in brief: as §1

Ratio Ki (Homo sapiens) | pKi (Cannabinoid receptor 2 [1]) | Compound | other results
 | 5.96 | CCCCCCCN(Cc1ccc(N(CC)CC)cc1)S(=O)(=O)c1ccc(F)cc1 | 
 | 6.67 | CCCCCCCN(Cc1ccc(N(CC)CC)cc1)C(=O)C1CCCCC1 | 
 | 5.88 | CCCCCCCN(Cc1ccc(N(CC)CC)cc1)C(=O)Cc1ccccc1 | 
37 | 8.24 | CCN(CC)c1ccc(CN(c2ccc(C)cc2)S(=O)(=O)c2cccc(C)c2)cc1 | 
 | 5.17 | CCCCCCCN(Cc1ccc(N(CC)CC)cc1)S(=O)(=O)c1ccc(Cl)cc1 | 
 | 5.64 | CCCCCCCN(Cc1ccc(N(CC)CC)cc1)S(=O)(=O)c1cccc(C)c1 | 
 | 5.89 | CCCCCCCN(Cc1ccc(N(CC)CC)cc1)C(=O)c1ccc(N(C)C)cc1 | 
0.9 | 6.65 | CCN(CC)c1ccc(CN(C(=O)C2CCCCC2)c2ccc(C)cc2)cc1 | 
 | 5.17 | CCN(CC)c1ccc(CNc2ccc(Cl)cc2)cc1 | 
 | 6.65 | CCN(CC)c1ccc(CN(c2ccc(Cl)cc2)S(=O)(=O)c2ccc(C(C)C)cc2)cc1 | 
> 277 | 7.14 | CCN(CC)c1ccc(CN(C(=O)Cc2ccccc2)c2ccc(C)cc2)cc1 | pKi (Cannabinoid receptor 1): < 4.70
 | 8.55 | CCN(CC)c1ccc(CN(c2ccc(Cl)cc2)S(=O)(=O)c2cccc(C)c2)cc1 | 
 | 6.56 | CCCCCCCN(Cc1ccc(N(CC)CC)cc1)S(=O)(=O)Cc1ccccc1 | 
183 | 7.44 | CCN(CC)c1ccc(CN(c2ccc(Cl)cc2)S(=O)(=O)c2ccc(Cl)cc2)cc1 | 
151 | 8.47 | CCN(CC)c1ccc(CN(c2ccc(C)cc2)S(=O)(=O)c2ccccc2)cc1 | pEC50 (Cannabinoid receptor 2 [5]): 6.22
121 | 6.79 | CCN(CC)c1ccc(CN(C(=O)C2CCCCC2)c2ccc(Cl)cc2)cc1 | pKi (Cannabinoid receptor 1): < 4.70
782 | 8.37 | CCN(CC)c1ccc(CN(c2ccc(C)cc2)S(=O)(=O)c2ccc(C(C)C)cc2)cc1 | 
 | < 4.70 | CCCCCCCN(Cc1ccc(N(CC)CC)cc1)S(=O)(=O)c1ccc(OC(C)C)cc1 | 
 | 8.27 | CCN(CC)c1ccc(CN(c2ccc(C)cc2)S(=O)(=O)c2ccc(C)cc2)cc1 | 
153 | 8.25 | CCN(CC)c1ccc(CN(c2ccc(C)cc2)S(=O)(=O)c2ccc(F)cc2)cc1 | 
 | 6.20 | CCCCCCCC(=O)N(Cc1ccc(N(CC)CC)cc1)[C@]12C[C@H]3C[C@H](C[C@H](C3)C1)C2 | 
 | 5.28 | CCCCCCCN(Cc1ccc(N(CC)CC)cc1)S(=O)(=O)c1ccc(OC)cc1 | 
 | 4.89 | CCCCCCCN(Cc1ccc(N(CC)CC)cc1)S(=O)(=O)c1ccc(C(C)C)cc1 | 
3.7 | 7.43 | CCN(CC)c1ccc(CN(c2ccc(Cl)cc2)S(=O)(=O)c2ccc(C)cc2)cc1 | 
 | 8.52 | CCN(CC)c1ccc(CN(c2ccc(C)cc2)S(=O)(=O)c2ccc(Cl)cc2)cc1 | 
 | < 4.70 | CCCCCCCC(=O)N(CCCCCCC)Cc1ccc(N(CC)CC)cc1 | 

More lines, now with the values behind:

Compound | Ratio Ki (Homo sapiens) | pKi (Cannabinoid receptor 2 [1]) | other results
CCN(CC)c1ccc(CN(C(=O)Cc2ccc(Cl)cc2)c2ccc(C)cc2)cc1 | 29 | 6.97 | 
CCN(CC)c1ccc(CN([C@]23C[C@H]4C[C@H](C[C@H](C4)C2)C3)S(=O)(=O)c2cccc(C)c2)cc1 |  | 7.72 | inhibition at 10 µM (RAW264.7 [2]): > 95%; pKi (Cannabinoid receptor 1): 5.08; inhibition (RAW264.7 [3]): Dose-dependent effect; Activity (RAW264.7 [4]): Non-toxic
CCN(CC)c1ccc(CN(C(=O)Cc2ccc(Cl)cc2)c2ccc(Cl)cc2)cc1 | 147 | 6.87 | 
CCCCCCCN(Cc1ccc(N(CC)CC)cc1)S(=O)(=O)CCCC |  |  | Ki (Cannabinoid receptor 2 [1]; read-out: pKi (converted)): 697 nM
CCN(CC)c1ccc(CN([C@]23C[C@H]4C[C@H](C[C@H](C4)C2)C3)S(=O)(=O)c2ccc(F)cc2)cc1 |  | 7.60 | pKi (Cannabinoid receptor 1): 5.37; pEC50 (Cannabinoid receptor 2 [5]): 6.57
CCN(CC)c1ccc(CN(c2ccc(Cl)cc2)S(=O)(=O)c2ccc(OC)cc2)cc1 | > 1430 | 7.85 | Activity (RAW264.7 [6]): Non-toxic; inhibition (RAW264.7 [7]): Active; Activity (RAW264.7 [8]): Toxic; inhibition at 10 µM (RAW264.7 [2]): > 95%; pKi (Cannabinoid receptor 1): < 4.70; pEC50 (Cannabinoid receptor 2 [5]): 7.79; inhibition (RAW264.7 [3]): Dose-dependent effect; Activity (RAW264.7 [9]): Toxic; Activity (RAW264.7 [4]): Non-toxic
CCN(CC)c1ccc(CN([C@]23C[C@H]4C[C@H](C[C@H](C4)C2)C3)S(=O)(=O)c2ccc(OC)cc2)cc1 |  | 6.86 | 
CCN(CC)c1ccc(CN(c2ccc(C)cc2)S(=O)(=O)c2ccc(OC)cc2)cc1 | 2590 | 9.30 | Activity (RAW264.7 [6]): Non-toxic; inhibition at 1 µM (RAW264.7 [7]; RAW264.7, 120 h): 97%; Activity (RAW264.7 [8]): Toxic; inhibition at 0.1 µM (RAW264.7 [10]): 46%; inhibition at 10 µM (RAW264.7 [2]): 100%; pEC50 (Cannabinoid receptor 2 [5]): 7.37; inhibition (RAW264.7 [3]): Dose-dependent effect; Activity (RAW264.7 [9]): Toxic
CCN(CC)c1ccc(CN(c2ccc(Cl)cc2)S(=O)(=O)c2ccc(F)cc2)cc1 | 15 | 7.14 | 
CCN(CC)c1ccc(CN[C@]23C[C@H]4C[C@H](C[C@H](C4)C2)C3)cc1 |  | 4.70 | 
CCN(CC)c1ccc(CN([C@]23C[C@H]4C[C@H](C[C@H](C4)C2)C3)S(=O)(=O)c2ccc(C(C)C)cc2)cc1 |  | 6.34 | 
CCN(CC)c1ccc(CN([C@]23C[C@H]4C[C@H](C[C@H](C4)C2)C3)S(=O)(=O)c2ccc(C)cc2)cc1 |  |  | pKi (Cannabinoid receptor 1): < 4.70
CCN(CC)c1ccc(CN([C@]23C[C@H]4C[C@H](C[C@H](C4)C2)C3)S(=O)(=O)c2ccc(Cl)cc2)cc1 | 11 | 6.76 | pKi (Cannabinoid receptor 1): 5.69
CCN(CC)c1ccc(CN(C(=O)Cc2ccc(Cl)cc2)[C@]23C[C@H]4C[C@H](C[C@H](C4)C2)C3)cc1 |  |  | pKi (Cannabinoid receptor 1): < 4.70
Cc1ccc(S(=O)(=O)N(CCc2ccc(Cl)cc2)S(=O)(=O)c2ccc(C)cc2)cc1 | 26 | 6.72 | 
CCCCCCCN(Cc1ccc(N(CC)CC)cc1)C(=O)Cc1ccc(Cl)cc1 |  | 6.16 | 
CCN(CC)c1ccc(CN(C(=O)C2CCCCC2)[C@]23C[C@H]4C[C@H](C[C@H](C4)C2)C3)cc1 | > 571 | 7.46 | pKi (Cannabinoid receptor 1): < 4.70
CCN(CC)c1ccc(CN([C@]23C[C@H]4C[C@H](C[C@H](C4)C2)C3)S(=O)(=O)c2ccccc2)cc1 | 130 | 7.08 | pKi (Cannabinoid receptor 1): 4.96
CCN(CC)c1ccc(CN(C(=O)Cc2ccccc2)[C@]23C[C@H]4C[C@H](C[C@H](C4)C2)C3)cc1 | > 333 | 7.42 | pKi (Cannabinoid receptor 1): < 4.70
